Laboratory results published in ChEMBL document CHEMBL4813967, “Tackling resistance in chronic myeloid leukemia: Novel cell death modulators with improved efficacy” (Eur J Med Chem, 2021).
Activity calls are given as the source filed them. The rule behind the calls is not given here.

Columns and labels:
[1] = tested on: K562; test: Induction of cell sensitization to imatinib in imatinib-resistant human K562 cells assessed as cell death at >10 uM incubated for 72 hrs in presence of 1 uM imatinib by PI staining based flow cytometry; assay type: functional; conditions: dose microM >10, time 72.0 hrs
Procedure, shortened: (§1)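 K562-resistant cells, a doxorubicin-resistant K562 subclone (KD225), grown in RPMI 1640 with 10% FCS. Seeded 2×10^5/well and exposed 72 h to compound alone or with 1 µM imatinib. PI/Triton X-100 staining 2 h at 4 °C; flow cytometry scoring sub-G1 nuclei as dead cells. DMSO vehicle (≤0.1%) controls. Mean ± SEM of ≥3 experiments.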

[2] = tested on: K562; test: Induction of cell sensitization to imatinib in imatinib-resistant human K562 cells assessed as cell death at 10 uM incubated for 72 hrs in presence of 1 uM imatinib by PI staining based flow cytometry (reference value: 19%); assay type: functional
[3] = tested on: K562; test: Induction of cell sensitization to imatinib in imatinib-resistant human K562 cells assessed as cell death at 5 uM incubated for 72 hrs in presence of 1 uM imatinib by PI staining based flow cytometry (reference value: 19%); assay type: functional
[4] = molecular target: T1, Peroxisome proliferator-activated receptor gamma (Homo sapiens, UniProt P37231); test: Agonist activity at Gal4-fused human PPARgamma transfected in African green monkey COS7 cells co-transfected with pGal5-TK-pGL3 and pRenilla-CMV assessed as receptor transactivation at 10 uM incubated for 39 hrs by dual luciferase reporter gene assay relative to piaglitazone; assay type: cell-based; conditions: COS-7, human, read-out: max activation
T1 sequence (P37231 whole entry): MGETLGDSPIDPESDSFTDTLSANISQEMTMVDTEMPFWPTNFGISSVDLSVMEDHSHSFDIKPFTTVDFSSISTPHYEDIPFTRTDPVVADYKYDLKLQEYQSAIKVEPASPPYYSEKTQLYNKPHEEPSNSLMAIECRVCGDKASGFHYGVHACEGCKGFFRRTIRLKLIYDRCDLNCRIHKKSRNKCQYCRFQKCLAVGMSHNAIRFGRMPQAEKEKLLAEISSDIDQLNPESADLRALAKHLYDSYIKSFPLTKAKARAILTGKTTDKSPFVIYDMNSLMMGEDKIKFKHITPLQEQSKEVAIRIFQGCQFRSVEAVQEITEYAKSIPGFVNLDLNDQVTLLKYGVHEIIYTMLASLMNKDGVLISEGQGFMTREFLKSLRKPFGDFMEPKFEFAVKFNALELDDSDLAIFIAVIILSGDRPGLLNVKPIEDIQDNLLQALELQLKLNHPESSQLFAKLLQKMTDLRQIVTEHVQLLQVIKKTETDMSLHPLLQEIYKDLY
Procedure, shortened: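 COS-7 cells (10^4/well, triplicates) grown 24 h, then transiently transfected with pGal5-TK-pGL3 (90 ng), pGal4-hPPARγDEF (9 ng) and pRenilla-CMV (3 ng). Compound added 7 h later, incubation 39 h. Cells lysed by freezing at -80 °C overnight plus lysis buffer. Firefly luciferase normalised to Renilla. Activity at 10 µM expressed relative to pioglitazone at 10 µM (100%). Mean ± SD of ≥3 experiments.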

[5] = tested on: K562; test: Induction of cell sensitization to imatinib in imatinib-resistant human K562 cells assessed as cell death at 1.75 uM incubated for 72 hrs in presence of 1 uM imatinib by PI staining based flow cytometry (reference value: 19%); assay type: functional
[6] = Cytotoxicity against human HS5 cells assessed as cell death at 5 uM incubated for 72 hrs by PI staining based flow cytometry; conditions: hs5, 72 h
Procedure, shortened: (§2)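 HS-5 stromal cells in DMEM with 10% FCS, 5% CO2, 37 °C. Seeded 0.5×10^5/well, given compound (5 µM) alone or with imatinib, and incubated 72 h. Cells stained with PI/Triton X-100 for 2 h at 4 °C. Dead cells counted by flow cytometry as sub-G1 nuclei. DMSO vehicle control included.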

[7] = tested on: COS-7; test: Cytotoxicity against African green monkey COS7 cells assessed as cell viability at 10 uM incubated for 72 hrs by MTT assay; assay type: cell-based; conditions: chlorocebus aethiops, cos-7, 72 h
Procedure, shortened: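 COS-7 cells in DMEM with 10% FCS and L-glutamine, no antibiotics or phenol red. Seeded 2×10^3/well in triplicate, grown 24 h, then compound added at 10 µM final and incubated 72 h. Modified MTT (tetrazolium) metabolic-activity readout by absorbance. DMSO control set to 100%; DMSO ≤0.1%. Mean + SD of ≥3 experiments, triplicate determinations.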

[8] = Modulation of STAT5 expression in imatinib-resistant human K562 cells assessed as STAT5 level at 5 uM measured after 6 hrs by Jess Simple Western immunoassay (reference value: 100%); assay type: functional
Procedure, shortened: (§3)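 K562-resistant (doxorubicin-resistant KD225) cells treated 6 h with compound at 5 µM, alone or with 1 µM imatinib, against a DMSO control. Total protein extracts analysed by capillary Jess Simple Western. STAT5 antibody 10 µg/ml with 0.2 mg/ml lysate; pSTAT5 (Y694/699) antibody 20 µg/ml with 2 mg/ml lysate. GAPDH (0.4 µg/ml) as loading reference; HRP anti-rabbit secondary.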

[9] = tested on: K562; test: Cytotoxicity against imatinib-resistant human K562 cells assessed as cell death at 5 uM incubated for 72 hrs by propidium iodide staining based flow cytometry; conditions: k562, 72 h; procedure, shortened: as §1
[10] = Cytotoxicity against human HS5 cells assessed as cell death at 5 uM incubated for 72 hrs in presence of imatinib by PI staining based flow cytometry; conditions: hs5, 72 h; procedure, shortened: as §2
[11] = Modulation of STAT5 expression in imatinib-resistant human K562 cells assessed as STAT5 level at 5 uM measured after 6 hrs in presence of imatinib by Jess Simple Western immunoassay (reference value: 100%); assay type: functional
[12] = molecular target: T2, Signal transducer and activator of transcription 5A (Homo sapiens) (UniProt P42229); test: Inhibition of STAT5 phosphorylation at Y694/699 residue in imatinib-resistant human K562 cells assessed as phosphorylated STAT5 level at 5 uM incubated for 6 hrs by Jess Simple Western immunoassay (reference value: 100%); assay type: cell-based; parameters: scale not given: the % may be the effect or the level left; procedure, shortened: as §3
T2 sequence (whole entry): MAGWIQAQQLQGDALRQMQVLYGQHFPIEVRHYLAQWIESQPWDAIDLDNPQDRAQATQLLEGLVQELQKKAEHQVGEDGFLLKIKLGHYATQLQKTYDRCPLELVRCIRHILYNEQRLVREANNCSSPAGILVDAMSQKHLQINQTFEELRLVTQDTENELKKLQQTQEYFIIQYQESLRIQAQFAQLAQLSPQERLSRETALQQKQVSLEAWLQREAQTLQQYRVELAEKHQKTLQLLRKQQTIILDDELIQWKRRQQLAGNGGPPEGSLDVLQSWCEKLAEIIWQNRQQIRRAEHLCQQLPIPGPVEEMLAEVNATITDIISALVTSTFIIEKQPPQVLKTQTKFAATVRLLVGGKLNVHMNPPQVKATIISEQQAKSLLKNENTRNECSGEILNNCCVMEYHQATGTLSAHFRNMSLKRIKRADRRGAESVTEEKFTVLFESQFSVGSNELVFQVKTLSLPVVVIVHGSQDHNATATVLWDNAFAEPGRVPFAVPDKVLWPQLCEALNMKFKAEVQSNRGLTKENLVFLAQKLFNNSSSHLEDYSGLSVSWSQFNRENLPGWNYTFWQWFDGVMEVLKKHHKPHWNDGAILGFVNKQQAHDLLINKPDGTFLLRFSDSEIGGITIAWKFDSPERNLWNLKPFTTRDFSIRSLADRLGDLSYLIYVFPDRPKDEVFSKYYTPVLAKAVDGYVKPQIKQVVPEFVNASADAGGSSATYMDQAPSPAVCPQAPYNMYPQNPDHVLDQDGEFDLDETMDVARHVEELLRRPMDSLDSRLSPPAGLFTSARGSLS

[13] = molecular target: T2, Signal transducer and activator of transcription 5A (Homo sapiens); test: Inhibition of STAT5 phosphorylation at Y694/699 residue in imatinib-resistant human K562 cells assessed as phosphorylated STAT5 level at 5 uM incubated for 6 hrs in presence of imatinib by Jess Simple Western immunoassay (reference value: 100%); assay type: cell-based; parameters: scale not given: the % may be the effect or the level left
[14] = tested on: COS-7; test: Cytotoxicity against African green monkey COS7 cells assessed as cell viability at 10 uM incubated for 72 hrs by MTT assay; conditions: chlorocebus aethiops, cos-7, 72 h

CCc1ccc(CCOc2ccc(CC3SC(=O)NC3=O)cc2)nc1 (configuration not stated)
Activity [1]: inactive

CCCc1nc2c(C)cc(-c3nc4ccccc4n3C)cc2n1Cc1ccc(-c2ccccc2C(=O)O)cc1 [TELMISARTAN]
Activity [2]: 63% | Activity [3]: 57% | Emax at 10 µM [4]: 59.8% | Activity [5]: 21%

CCCc1nc2c(C)cc(-c3nc4ccccc4n3C)cc2n1Cc1ccc(-c2ccccc2C(N)=O)cc1
Activity [2]: 89% | Activity [3]: 76% | Activity [5]: 41%

CCCc1nc2c(F)cccc2n1Cc1ccc(-c2ccccc2C(=O)OC)cc1
Activity [2]: >85% | Activity [3]: 26% | Activity [6]: Non-Toxic | Activity [7]: Non-Toxic | Activity [8]: 98% | Emax at 10 µM [4]: 14.7% | Activity [9]: <= 20% | Activity [10]: Non-Toxic | Activity [11]: 103% | Activity [12]: 102% | Activity [13]: 42% | Activity [14]: Non-Toxic

CCCc1nc2c(Cl)cccc2n1Cc1ccc(-c2ccccc2C(=O)OC)cc1
Activity [2]: >85% | Activity [3]: 57% | Activity [6]: Non-Toxic | Activity [7]: Non-Toxic | Activity [8]: 103% | Emax at 10 µM [4]: 22.2% | Activity [9]: <= 20% | Activity [10]: Non-Toxic | Activity [11]: 101% | Activity [12]: 87% | Activity [13]: 3% | Activity [14]: Non-Toxic
